Assay results from article PMC10685179 (RSC Advances, 2023).
≈ marks a conversion by molar mass, not a printed value.

Experiments:
E. coli KA780 [1] = test: Agar well-diffusion, inhibition zone; assay type: cell-based, Escherichia coli; settings: Escherichia coli, KA780, read-out: Average diameter of inhibition zone (ZI)
Summary of the method: (§1)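 Clinical MDR isolates from complicated UTI patients. Suspensions were made in Tryptic Soya and Sabouraud broths from subcultures on Tryptic Soya and Sabouraud agar plates. Agar well diffusion followed CLSI guidelines, with test compounds applied at 10 μM in DMSO. Fosfomycin and fluconazole were positive controls and DMSO the negative control. Zone diameters were read in mm, in triplicate.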

C. albicans KA205 [2] = test: Agar well-diffusion, inhibition zone; assay type: cell-based, Candida albicans; settings: Candida albicans, KA205, read-out: Average diameter of inhibition zone (ZI)
Summary of the method: as §1

C. albicans KA205 [3] = test: Broth microdilution MIC and MFC; assay type: cell-based; settings: Candida albicans; for MIC: KA205, 24 h; for MFC: KA205, read-out: MFC/MIC
P. mirabilis KA320 [4] = test: Broth microdilution MIC and MBC; assay type: cell-based; settings: Proteus mirabilis; for MIC: KA320, 24 h; for MBC: KA320, read-out: MBC/MIC
E. coli KA780 [5] = test: Broth microdilution MIC and MBC; assay type: cell-based; settings: Escherichia coli; for MIC: KA780, 24 h; for MBC: KA780, read-out: MBC/MIC
C. tropicalis KA205 [6] = test: Broth microdilution MIC and MFC; assay type: cell-based; settings: Candida tropicalis; for MIC: KA205, 24 h; for MFC: KA205, read-out: MFC/MIC
P. mirabilis KA320 [7] = test: Agar well-diffusion, inhibition zone; assay type: cell-based, Proteus mirabilis; settings: Proteus mirabilis, KA320, read-out: Average diameter of inhibition zone (ZI)
Summary of the method: as §1

C. tropicalis KA205 [8] = test: Agar well-diffusion, inhibition zone; assay type: cell-based, Candida tropicalis; settings: Candida tropicalis, KA205, read-out: Average diameter of inhibition zone (ZI)
Summary of the method: as §1

S. aureus KA112 [9] = test: Agar well-diffusion, inhibition zone; assay type: cell-based, Staphylococcus aureus; settings: Staphylococcus aureus, KA112, read-out: Average diameter of inhibition zone (ZI)
Summary of the method: as §1

S. aureus KA112 [10] = test: Broth microdilution MIC and MBC; assay type: cell-based; settings: Staphylococcus aureus; for MIC: KA112, 24 h; for MBC: KA112, read-out: MBC/MIC
E. faecalis KA247 [11] = test: Broth microdilution MIC and MBC; assay type: cell-based; settings: Enterococcus faecalis, KA247, 24 h
E. faecalis KA247 [12] = test: Agar well-diffusion, inhibition zone; assay type: cell-based, Enterococcus faecalis; settings: Enterococcus faecalis, KA247, read-out: Average diameter of inhibition zone (ZI)
Summary of the method: as §1

[13] = test system: BNL: mouse normal liver cells; test: SRB cytotoxicity assay on normal cells; assay type: cell-based
Summary of the method: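 Mouse normal liver BNL cells were grown in DMEM with 10% heat-inactivated FBS, penicillin and streptomycin, at 37 °C in 5% CO2. […] SRB assay: 10% TCA fixation at 4 °C for 1 h, 0.4% SRB for 10 min at room temperature, 1% acetic acid washes, 10 mM Tris solubilisation, absorbance at 540 nm. Mean of three, with SD.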

fungal isolates = test: Broth microdilution MIC/MFC, fungal panel; assay type: cell-based

MIC (C. albicans KA205 [3])	MIC (P. mirabilis KA320 [4])	MIC (E. coli KA780 [5])	MIC (C. tropicalis KA205 [6])	MIC (S. aureus KA112 [10])	MIC (E. faecalis KA247 [11])	SMILES	zone of inhibition at 10 µM (E. coli KA780 [1])	zone of inhibition at 10 µM (C. albicans KA205 [2])	MFC (C. albicans KA205 [3])	MBC (P. mirabilis KA320 [4])	MBC (E. coli KA780 [5])	MFC (C. tropicalis KA205 [6])	zone of inhibition at 10 µM (P. mirabilis KA320 [7])	zone of inhibition at 10 µM (C. tropicalis KA205 [8])	zone of inhibition at 10 µM (S. aureus KA112 [9])	MBC (S. aureus KA112 [10])	zone of inhibition at 10 µM (E. faecalis KA247 [12])	IC50 [13]	MFC (fungal isolates)
1 µg/mL (≈ 2.96 µM)	8 µg/mL (≈ 23.7 µM)	4 µg/mL (≈ 11.9 µM)	1 µg/mL (≈ 2.96 µM)	8 µg/mL (≈ 23.7 µM)	8 µg/mL (≈ 23.7 µM)	Nc1nc2c(-c3ccc([N+](=O)[O-])cc3)nn(-c3ccccc3)c2s1 [Compound 2, 3-(4-nitrophenyl)-1-phenyl-1H-pyrazolo[4,3-d]thiazol-5-amine]	17 ± 0.62 mm	17 ± 0.16 mm	0.5 µg/mL (≈ 1.48 µM)	1 µg/mL (≈ 2.96 µM)	0.5 µg/mL (≈ 1.48 µM)	2 µg/mL (≈ 5.93 µM)	16 ± 0.79 mm	16 ± 0.63 mm	17 ± 0.39 mm	0.5 µg/mL (≈ 1.48 µM)	17 mm	–	–
–	–	–	–	–	–	COc1cccc2c1C(=O)c1c(O)c3c(c(O)c1C2=O)C[C@@](O)(C(=O)CO)C[C@@H]3O[C@H]1C[C@H](N)[C@H](O)[C@H](C)O1 [DOX, Doxorubicin, reference compound]	–	–	–	–	–	–	–	–	–	–	–	14.7 µM	–
1 µg/mL (≈ 1.67 µM)	2 µg/mL (≈ 3.34 µM)	1 µg/mL (≈ 1.67 µM)	1 µg/mL (≈ 1.67 µM)	1 µg/mL (≈ 1.67 µM)	2 µg/mL (≈ 3.34 µM)	CCOP(=O)(OCC)C(Nc1nc2c(-c3ccc([N+](=O)[O-])cc3)nn(-c3ccccc3)c2s1)c1ccc(Cl)cc1 (centres unmarked) [Compound 3, Diethyl((4-chlorophenyl)((3-(4-nitrophenyl)-1-phenyl-1H-pyrazolo[4,3-d]thiazol-5-yl)amino)methyl)phosphonate]	19 ± 0.14 mm	17 ± 0.88 mm	1 µg/mL (≈ 1.67 µM)	1 µg/mL (≈ 1.67 µM)	1 µg/mL (≈ 1.67 µM)	0.5 µg/mL (≈ 0.836 µM)	17 ± 0.71 mm	17 ± 0.48 mm	18 ± 0.31 mm	2 µg/mL (≈ 3.34 µM)	18 ± 0.05 mm	–	0.5 to 1 µg/mL (≈ 0.836 to 1.67 µM)

SMILES	MIC (C. albicans KA205 [3])	MIC (P. mirabilis KA320 [4])	MIC (E. coli KA780 [5])	MIC (C. tropicalis KA205 [6])	MIC (S. aureus KA112 [10])	MIC (E. faecalis KA247 [11])	zone of inhibition at 10 µM (E. coli KA780 [1])	zone of inhibition at 10 µM (C. albicans KA205 [2])	MFC (C. albicans KA205 [3])	MBC (P. mirabilis KA320 [4])	MBC (E. coli KA780 [5])	MFC (C. tropicalis KA205 [6])	zone of inhibition at 10 µM (P. mirabilis KA320 [7])	zone of inhibition at 10 µM (C. tropicalis KA205 [8])	zone of inhibition at 10 µM (S. aureus KA112 [9])	MBC (S. aureus KA112 [10])	zone of inhibition at 10 µM (E. faecalis KA247 [12])	IC50 [13]	MFC (fungal isolates)
O=[N+]([O-])c1ccc(-c2nn(-c3ccccc3)c3sc(NC(c4cccs4)P(=O)(Oc4ccccc4)Oc4ccccc4)nc23)cc1 (centres unmarked) [Compound 6a, Diphenyl(((3-(4-nitrophenyl)-1-phenyl-1H-pyrazolo[4,3-d]thiazol-5-yl)amino)(thiophen-2-yl)methyl)phosphonate]	0.5 µg/mL (≈ 0.751 µM)	2 µg/mL (≈ 3 µM)	1 µg/mL (≈ 1.5 µM)	0.5 µg/mL (≈ 0.751 µM)	1 µg/mL (≈ 1.5 µM)	2 µg/mL (≈ 3 µM)	19 ± 0.66 mm	20 ± 0.89 mm	0.5 µg/mL (≈ 0.751 µM)	1 µg/mL (≈ 1.5 µM)	0.5 µg/mL (≈ 0.751 µM)	1 µg/mL (≈ 1.5 µM)	18 ± 0.5 mm	20 ± 0.2 mm	19 mm	1 µg/mL (≈ 1.5 µM)	18 ± 0.74 mm	–	–
